Test results taken from ChEMBL document CHEMBL1147053, “HIV protease inhibitors block the zinc metalloproteinase ZMPSTE24 and lead to an accumulation of prelamin A in cells” (Proc Natl Acad Sci U S A, 2007).
Each block holds one compound with its values, some of them ahead of it. Active and inactive are the calls of the source. The calls are words filed in the database; no cut-off is given here.

Columns and labels:
HeLa = test: Toxicity in human HeLa cells transfected with GFP-prelamin A construct assessed as accumulation of uncleaved protein at 20 uM by Western blot; type: cell-based
Outline: (§1)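 Cells were transiently transfected at 80% confluency with a GFP fused to the C-terminal 118 aa of prelamin A. Four hours later, the medium was changed to MEM/10% FBS and drug was added for 18 h (overnight). Uncleaved and cleaved fusion protein were resolved on Western blots probed with anti-GFP and anti-prelamin A antibodies.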

[1] = Inhibition of farnesyl transferase
Outline: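 FTase (50 ng) was incubated with 500 nM [³H]FPP and 1 μM recombinant H-Ras substrate for 10 min at 30°C, with or without drug. Protein was precipitated and glass-fibre filtered, and incorporated radiolabelled isoprenoid was counted by scintillation. Values are the mean of triplicate determinations.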

[2] = Toxicity in mouse fibroblast cells assessed as accumulation of prelamin A at 20 uM after 48 hrs by Western blot; type: cell-based
Outline: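 Mouse fibroblasts were exposed 48 h to drug (20 μM), FTI (5 μM) or DMSO. Prelamin A was detected on Western blots of cell extracts.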

[3] = molecular target: T1, CAAX prenyl protease 2 (Mus musculus) (UniProt P57791); test: Inhibition of mouse RCE1 expressed in delta ste24 delta rce1 yeast
T1 sequence (whole entry): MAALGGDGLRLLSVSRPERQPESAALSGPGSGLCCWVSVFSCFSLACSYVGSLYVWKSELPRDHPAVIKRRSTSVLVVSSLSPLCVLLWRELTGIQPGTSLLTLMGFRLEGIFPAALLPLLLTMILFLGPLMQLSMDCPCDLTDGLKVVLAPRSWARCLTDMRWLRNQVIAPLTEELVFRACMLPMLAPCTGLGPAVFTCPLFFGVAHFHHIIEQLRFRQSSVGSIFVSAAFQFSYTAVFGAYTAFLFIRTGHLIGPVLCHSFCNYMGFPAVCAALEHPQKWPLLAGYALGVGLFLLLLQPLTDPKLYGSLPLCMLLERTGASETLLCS
Outline: (§2)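 Coupled endoproteolysis/methylation assay. Δste24Δrce1 yeast membranes overexpressing mouse ZMPSTE24 or RCE1 (5 μg) plus CH2733 Ste14p membranes (8 μg) were incubated with farnesylated 15-mer a-factor peptide (5 μM for ZMPSTE24, 25 μM for RCE1) and 20 μM [¹⁴C]SAM in 100 mM Tris·HCl pH 7.5 for 30 min at 30°C. Reactions were stopped with NaOH/SDS, and base-releasable [¹⁴C]methanol was measured by vapor diffusion. IC50 values were fitted.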

[4] = Toxicity in human AG08470 cells assessed as accumulation of prelamin A at 20 uM after 10 days by Western blot; type: cell-based; details: 240 h
Outline: (§3)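 WT human fibroblasts were cultured in MEM or DMEM with 10% FBS at 37°C, 5% CO₂, then treated 10 days with drug (20 μM), FTI (5 μM) or DMSO. Western blots were probed for lamin A/C, prelamin A antisera "a" (nonfarnesylated only) and "b", and actin. Prelamin A was quantified by image analysis relative to lamin C and to mature lamin A.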

Fibroblast [5] = test: Effect on change in ZMPSTE24 protein level in mouse fibroblasts at 20 uM after 10 days by Western blot; type: functional, cell-based
Fibroblast [6] = test: Effect on change in ZMPSTE24 mRNA expression level in mouse fibroblasts at 20 uM after 10 days by PCR; type: functional, cell-based
[7] = molecular target: T2, CAAX prenyl protease 1 homolog (Mus musculus, UniProt Q80W54); test: Inhibition of mouse ZMPSTE24 expressed n delta ste24 delta rce1 yeast; outline: as §2
T2 sequence (Q80W54 whole entry): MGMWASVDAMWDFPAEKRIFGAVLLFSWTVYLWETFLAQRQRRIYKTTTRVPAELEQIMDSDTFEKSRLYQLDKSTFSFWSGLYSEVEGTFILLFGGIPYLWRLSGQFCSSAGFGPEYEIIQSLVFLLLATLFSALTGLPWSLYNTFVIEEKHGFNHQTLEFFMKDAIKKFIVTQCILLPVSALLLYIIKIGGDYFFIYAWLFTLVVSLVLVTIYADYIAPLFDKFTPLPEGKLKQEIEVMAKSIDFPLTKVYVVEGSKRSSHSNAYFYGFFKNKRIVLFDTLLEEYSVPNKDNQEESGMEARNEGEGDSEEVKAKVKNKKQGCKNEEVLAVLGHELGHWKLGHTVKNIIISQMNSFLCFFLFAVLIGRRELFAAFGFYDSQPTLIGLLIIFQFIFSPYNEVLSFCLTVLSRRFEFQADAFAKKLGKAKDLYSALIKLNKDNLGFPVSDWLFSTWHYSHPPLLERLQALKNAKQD

[8] = Toxicity in RCE1 deficient mouse fibroblast cells assessed as accumulation of prelamin A at 20 uM after 24 hrs by Western blot; type: cell-based
Outline: (§4)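 Rce1−/− or Icmt−/− mouse embryonic fibroblasts were treated 24 h with drug (20 μM) or DMSO, with FTI (5 μM) as a comparator. Extracts were run on 4–12% Bis-Tris gels and Western blotted for lamin A/C and prelamin A, using antiserum "b", which recognises both farnesylated and nonfarnesylated forms.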

[9] = Toxicity in mouse fibroblast cells assessed as accumulation of prelamin A at 20 uM after 10 days by Western blot; type: cell-based; details: 240 h
Outline: (§5)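 WT mouse fibroblasts were treated 10 days with drug (NVP at 200 and 400 μM; STV at 20 and 40 μM; LPV at 20 μM) or DMSO vehicle. Prelamin A accumulation was assessed on Western blots of cell extracts.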

[10] = molecular target: Protein-S-isoprenylcysteine O-methyltransferase (Homo sapiens) (UniProt O60725); test: Inhibition of human ICMT expressed in yeast assessed as methylation of N-acetyl-farnesylcysteine
Chain of Protein-S-isoprenylcysteine O-methyltransferase (Homo sapiens) (O60725 whole entry): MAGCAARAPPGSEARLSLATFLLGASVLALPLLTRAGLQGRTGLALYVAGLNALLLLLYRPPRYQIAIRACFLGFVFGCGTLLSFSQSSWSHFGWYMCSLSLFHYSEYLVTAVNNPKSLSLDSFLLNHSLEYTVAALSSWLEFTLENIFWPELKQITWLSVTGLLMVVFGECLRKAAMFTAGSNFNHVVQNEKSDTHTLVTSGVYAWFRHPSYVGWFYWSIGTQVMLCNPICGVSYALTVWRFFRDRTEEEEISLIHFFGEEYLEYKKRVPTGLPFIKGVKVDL

Fibroblast [11] = test: Effect on Rap1A isoprenylation in mouse fibroblast cells at 20 uM after 24 hrs by Western blot; type: functional, cell-based
Outline: (§6)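 Wild-type fibroblasts exposed 24 h to drug (20 μM) or DMSO vehicle, with GGTI-298 (15 μM) and FTI (5 μM) run alongside. Isoprenylation was judged by band mobility on Western blots. HDJ-2 extracts were resolved on 15% acrylamide/0.08% bisacrylamide SDS/PAGE; Rap1A was probed with anti-Rap1A and anti-Rap1 antibodies.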

[12] = Toxicity in human AG07095 cells assessed as accumulation of prelamin A at 20 uM after 10 days by Western blot; type: cell-based; details: 240 h; outline: as §3
Fibroblast [13] = test: Effect on HDJ2 farnesylation in mouse fibroblast cells at 20 uM after 24 hrs by Western blot; type: functional, cell-based; outline: as §6
HEK293 [14] = test: Toxicity in HEK293 cells transfected with GFP-prelamin A construct assessed as accumulation of uncleaved protein at 20 uM by Western blot; type: cell-based; details: human, hek293, 20 µM; outline: as §1
[15] = Toxicity in ICMT deficient mouse fibroblast cells assessed as accumulation of prelamin A at 20 uM after 24 hrs by Western blot; type: cell-based; outline: as §4
[16] = Toxicity in mouse fibroblast cells assessed as accumulation of prelamin A at 400 uM after 10 days by Western blot; type: cell-based; details: 240 h
Outline: (§7)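 Wild-type mouse fibroblasts were grown at 37 °C in 5% CO₂ in MEM or DMEM with 10% FBS, 2 mM L-glutamine and vitamin/amino acid supplements. Cells were exposed for 10 days to drug (200 mM DMSO stock) or DMSO vehicle. Extracts were run on 4–12% Bis-Tris gels and immunoblotted for lamin A/C, prelamin A (antiserum "b", 1:4,000) and actin.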

[17] = Toxicity in mouse fibroblast cells assessed as accumulation of prelamin A at 200 uM after 10 days by Western blot; type: cell-based; details: 240 h; outline: as §7
[18] = Toxicity in mouse fibroblast cells assessed as accumulation of prelamin A at 40 uM after 10 days by Western blot; type: cell-based; details: 240 h; outline: as §5
HEK293 [19] = test: Toxicity in HEK293 cells transfected with GFP-prelamin A construct assessed as accumulation of uncleaved protein by Western blot; details: human

SMILES: Cc1ccnc2c1NC(=O)c1cccnc1N2C1CC1 [NEVIRAPINE]
- Activity (HeLa): Non-toxic
- Activity [16]: Non-toxic
- Activity [17]: Non-toxic

SMILES: Cc1cn([C@H]2C=C[C@@H](CO)O2)c(=O)[nH]c1=O [STAVUDINE]
- Activity (HeLa): Non-toxic
- Activity [18]: Non-toxic
- Activity [9]: Non-toxic

Continued, in another order:

- Activity [1]: inactive
SMILES: COC(=O)N[C@H](C(=O)N[C@@H](Cc1ccccc1)[C@@H](O)CN(Cc1ccc(-c2ccccn2)cc1)NC(=O)[C@@H](NC(=O)OC)C(C)(C)C)C(C)(C)C [ATAZANAVIR]
- Activity (HeLa): Toxic
- Activity [2]: Toxic

- Activity [3]: inactive
- Activity [1]: inactive
- IC50 [7]: 18.4 µM
- Activity [10]: inactive
SMILES: Cc1cccc(C)c1OCC(=O)N[C@@H](Cc1ccccc1)[C@@H](O)C[C@H](Cc1ccccc1)NC(=O)[C@H](C(C)C)N1CCCNC1=O [LOPINAVIR]
- Activity [4]: Toxic
- Activity (HeLa): Toxic
- Activity (Fibroblast [5]): inactive
- Activity (Fibroblast [6]): inactive
- Activity [8]: Toxic
- Activity [9]: Toxic
- Activity [2]: Toxic
- Activity (Fibroblast [11]): inactive
- Activity [12]: Toxic
- Activity (Fibroblast [13]): inactive
- Activity (HEK293 [14]): Toxic
- Activity [15]: Toxic

- Activity [3]: inactive
- IC50 [7]: 1.2 µM
SMILES: CCC[C@@]1(CCc2ccccc2)CC(O)=C([C@H](CC)c2cccc(NS(=O)(=O)c3ccc(C(F)(F)F)cn3)c2)C(=O)O1 [TIPRANAVIR]
- Activity (HEK293 [19]): Toxic
